Laboratory results from ChEMBL document CHEMBL4177755, “Combating Drug-Resistant Fungi with Novel Imperfectly Amphipathic Palindromic Peptides” (J Med Chem, 2018).

Tests used:
[1] = Cytotoxicity against mouse RAW264.7 cells assessed as cell viability at 2 to 64 uM after 24 hrs by MTT assay relative to control; type: cell-based; details: read-out: Activity
How it was run: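 MTT viability assay. RAW264.7 or HEK293T cells at (1.0−2.0) × 10^5 per well were exposed to a peptide concentration series for 24 h at 37 °C in 5% CO2. MTT was then added at 0.5 mg/mL final for 4 h; formazan was dissolved in DMSO and read at 570 nm. Results average three independent trials.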

[2] = test system: Escherichia coli; experiment: Antibacterial activity against Escherichia coli ATCC 25922 after 24 hrs; type: functional; details: ATCC 25922, 24 h
How it was run: (§1)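 Broth microdilution. Mid-log bacteria in MHB at a final (0.5−1) × 10^5 CFU/mL were mixed with equal volumes of peptide serially diluted in 0.2% BSA. Plates were incubated 24 h at 37 °C and read at A492. MIC is the lowest concentration inhibiting 95% of growth. Each test was repeated at least 3 times.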

[3] = test system: Escherichia coli; experiment: Antibacterial activity against Escherichia coli 1005 after 24 hrs; type: functional; details: Escherichia coli, 1005, 24 h; how it was run: as §1
[4] = Antibacterial activity against Salmonella pullorum ATCC 7913 after 24 hrs; type: functional, Salmonella enterica subsp. enterica serovar Pullorum; details: Salmonella enterica, ATCC 7913, 24 h; how it was run: as §1
[5] = test system: Staphylococcus aureus; experiment: Antibacterial activity against Staphylococcus aureus ATCC 25923 after 24 hrs; type: functional; details: ATCC 25923, 24 h
How it was run: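 Modified NCCLS broth microdilution. Mid-log bacteria at (0.5−1) × 10^5 CFU/mL in MHB were mixed 1:1 with peptide serially diluted in 0.2% BSA and incubated 24 h at 37 °C. Absorbance was read at 492 nm; MIC is the lowest concentration inhibiting 95% of growth. At least 3 repeats.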

[6] = test system: Escherichia coli; experiment: Bactericidal activity against Escherichia coli ATCC 25922; type: functional; details: read-out: MBC99.9
How it was run: (§2)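 Wells from the 24 h, 37 °C MHB microdilution plates (bacteria at a final (0.5−1) × 10^5 CFU/mL; peptide diluted in 0.2% BSA) were plated on agar and incubated overnight. MBC is the lowest concentration killing >99.9% of cells. Each test was reproduced at least 3 times.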

[7] = test system: Escherichia coli; experiment: Bactericidal activity against Escherichia coli 1005; type: functional; details: read-out: MBC99.9; how it was run: as §2
[8] = test system: Staphylococcus aureus; experiment: Bactericidal activity against methicillin-resistant Staphylococcus aureus ATCC 4330; type: functional; details: read-out: MBC99.9
How it was run: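 Bacteria at (0.5−1) × 10^5 CFU/mL in MHB were exposed to serially diluted peptide (0.2% BSA) for 24 h at 37 °C, then 50 μL aliquots were plated on agar overnight. MBC is the lowest concentration killing >99.9% of cells. At least 3 repeats.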

[9] = test system: Staphylococcus epidermidis; experiment: Bactericidal activity against Staphylococcus epidermidis ATCC 12228; type: functional; details: read-out: MBC99.9; how it was run: as §2
[10] = test system: Staphylococcus aureus; experiment: Bactericidal activity against Staphylococcus aureus ATCC 25923; type: functional; details: read-out: MBC99.9; how it was run: as §2
[11] = test system: Candida albicans; experiment: Antifungal activity against Candida albicans SP3931 after 48 hrs by broth microdilution method; type: functional; details: SP3931, 48 h
How it was run: (§3)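 Modified CLSI M27-A2 broth microdilution. Yeast at (0.5−1) × 10^3 CFU/mL in MOPS-buffered RPMI 1640 was mixed 1:1 with peptide serially diluted in 0.2% BSA and incubated 48 h at 28 °C. Absorbance was read at 492 nm; MIC is the lowest concentration inhibiting 95% of growth. Triplicate, three biological replicates.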

[12] = test system: Candida albicans; experiment: Antifungal activity against Candida albicans isolated from alveolar fluid after 48 hrs by broth microdilution method; type: functional; how it was run: as §3
[13] = test system: Candida albicans; experiment: Antifungal activity against fluconazole-resistant Candida albicans 56452 after 48 hrs by broth microdilution method; type: functional; details: Candida albicans, 56452, 48 h; how it was run: as §3
[14] = test system: Candida albicans; experiment: Antifungal activity against fluconazole-resistant Candida albicans 17546 after 48 hrs by broth microdilution method; type: functional; details: Candida albicans, 17546, 48 h; how it was run: as §3
[15] = test system: Candida albicans; experiment: Fungicidal activity against Candida albicans cgmcc 2.2086 after 96 hrs; type: functional; details: cgmcc 2.2086, 96 h, read-out: MFC99.9
How it was run: (§4)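 After the 48 h, 28 °C broth microdilution in MOPS-buffered RPMI 1640 (inoculum (0.5−1) × 10^3 CFU/mL), 50 μL from each well was plated on YM agar for a further 48 h at 28 °C. MFC is the lowest concentration killing at least 99.9% of cells. Triplicate, three biological replicates.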

[16] = test system: Candida albicans; experiment: Fungicidal activity against Candida albicans SP3931 after 96 hrs; type: functional; details: SP3931, 96 h, read-out: MFC99.9; how it was run: as §4
[17] = test system: Candida albicans; experiment: Fungicidal activity against Candida albicans SP3903 after 96 hrs; type: functional; details: SP3903, 96 h, read-out: MFC99.9; how it was run: as §4
[18] = test system: Candida albicans; experiment: Fungicidal activity against Candida albicans SP3876 after 96 hrs; type: functional; details: SP3876, 96 h, read-out: MFC99.9; how it was run: as §4
[19] = test system: Candida albicans; experiment: Fungicidal activity against Candida albicans isolated from alveolar fluid after 96 hrs; type: functional; details: read-out: MFC99.9; how it was run: as §4
[20] = test system: Candida albicans; experiment: Fungicidal activity against fluconazole-resistant Candida albicans 56452 after 96 hrs; type: functional; details: Candida albicans, 56452, 96 h; read-out: MFC99.9; how it was run: as §4
[21] = test system: Candida albicans; experiment: Fungicidal activity against fluconazole-resistant Candida albicans 56214 after 96 hrs; type: functional; details: Candida albicans, 56214, 96 h; read-out: MFC99.9; how it was run: as §4
[22] = test system: Candida tropicalis; experiment: Fungicidal activity against Candida tropicalis cgmcc 2.1975 after 96 hrs; type: functional; details: cgmcc 2.1975, 96 h, read-out: MFC99.9
How it was run: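 Wells from the 48 h, 28 °C RPMI 1640/MOPS microdilution plates were plated on YM agar and incubated a further 48 h at 28 °C. MFC is the lowest concentration killing at least 99.9% of cells. Run in triplicate with three biological replicates.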

[23] = test system: Erythrocyte; experiment: Hemolytic activity in human RBC after 1 hr; type: ADME, cell-based
How it was run: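 Fresh human erythrocytes, diluted 10-fold in PBS pH 7.4, were mixed with equal volumes of peptide and held 1 h at 37 °C. After centrifugation at 1000g, supernatant hemoglobin was read at 576 nm. PBS set 0% and 0.1% Triton X-100 set 100% lysis. MHC is the concentration causing 10% hemolysis. At least three experiments were run, each in technical triplicate.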

[24] = test system: Escherichia coli; experiment: Antibacterial activity against Escherichia coli ATCC 25922 after 18 hrs in presence of NaCl by broth dilution method; type: functional; details: ATCC 25922, 18 h
[25] = test system: Escherichia coli; experiment: Antibacterial activity against Escherichia coli ATCC 25922 after 18 hrs in presence of KCl by broth dilution method; type: functional; details: ATCC 25922, 18 h
[26] = test system: Escherichia coli; experiment: Antibacterial activity against Escherichia coli ATCC 25922 after 18 hrs in presence of NH4Cl by broth dilution method; type: functional; details: ATCC 25922, 18 h
[27] = test system: Escherichia coli; experiment: Antibacterial activity against Escherichia coli ATCC 25922 after 18 hrs in presence of CaCl2 by broth dilution method; type: functional; details: ATCC 25922, 18 h
[28] = test system: Candida albicans; experiment: Antifungal activity against Candida albicans cgmcc 2.2086 in presence of NaCl by broth dilution method; type: functional
[29] = test system: Candida albicans; experiment: Antifungal activity against Candida albicans cgmcc 2.2086 in presence of KCl by broth dilution method; type: functional
[30] = test system: Candida albicans; experiment: Antifungal activity against Candida albicans cgmcc 2.2086 in presence of ZnCl2 by broth dilution method; type: functional

Work on H-RWRWWWRWR-NH2 yielded a viability at 24 h, up to 64 µM [1] of 70 to 80%, an MIC95 [2] of 4 µM and an MIC95 [3] of 2 µM. The MIC95 [4] was 2 µM, the MIC95 [5] was 4 µM and the MBC [6] was 4 µM. It also gave an MBC [7] of 4 µM, an MBC [8] of 2 µM and an MBC [9] of 8 µM. For the same substance, the MBC [10] was 8 µM, the MIC95 [11] was 8 µM and the MIC95 [12] was 8 µM. It also gave an MIC95 [13] of 4 µM, an MIC95 [14] of 1 µM and an MFC [15] of 16 µM. It also gave an MFC [16] of 16 µM, an MFC [17] of 8 µM and an MFC [18] of 4 µM. The MFC [19] was 16 µM, the MFC [20] was 4 µM and the MFC [21] was 8 µM. For the same substance, the MFC [22] was 2 µM, the HC10 [23] was > 128 µM and the MIC [24] was 4 µM. The MIC [25] was 4 µM, the MIC [26] was 4 µM and the MIC [27] was 4 µM. The MIC [28] was 16 µM, the MIC [29] was 16 µM and the MIC [30] was 8 µM.

Substance H-RIRIIIRIR-NH2 has a viability at 24 h, up to 64 µM [1] of 70 to 80%, an MIC95 [2] of 8 µM and an MIC95 [3] of 4 µM. The MIC95 [4] was 4 µM, the MIC95 [5] was 4 µM and the MBC [6] was 8 µM. The MBC [7] was 8 µM, the MBC [8] was 4 µM and the MBC [9] was 8 µM. The MBC [10] was 8 µM, the MIC95 [11] was 4 µM and the MIC95 [12] was 4 µM. It also gave an MIC95 [13] of 4 µM, an MIC95 [14] of 2 µM and an MFC [15] of 8 µM. For the same substance, the MFC [16] was 8 µM, the MFC [17] was 8 µM and the MFC [18] was 1 µM. For the same substance, the MFC [19] was 8 µM, the MFC [20] was 4 µM and the MFC [21] was 4 µM. The MFC [22] was 4 µM, the HC10 [23] was > 128 µM and the MIC [24] was 8 µM. For the same substance, the MIC [25] was 8 µM, the MIC [26] was 4 µM and the MIC [27] was 16 µM. The MIC [28] was 16 µM, the MIC [29] was 4 µM and the MIC [30] was 4 µM.

H-RRFRFFFRFRR-NH2 gave a viability at 24 h, up to 64 µM [1] of 70 to 80%, an MIC95 [2] of 4 µM and an MIC95 [3] of 4 µM. For the same substance, the MIC95 [4] was 2 µM, the MIC95 [5] was 8 µM and the MBC [6] was 4 µM. For the same substance, the MBC [7] was 4 µM, the MBC [8] was 8 µM and the MBC [9] was 4 µM. For the same substance, the MBC [10] was 16 µM, the MIC95 [11] was 4 µM and the MIC95 [12] was 4 µM. The MIC95 [13] was 4 µM, the MIC95 [14] was 2 µM and the MFC [15] was 16 µM. For the same substance, the MFC [16] was 8 µM, the MFC [17] was 2 µM and the MFC [18] was 4 µM. It also gave an MFC [19] of 8 µM, an MFC [20] of 4 µM and an MFC [21] of 8 µM. The MFC [22] was 2 µM, the HC10 [23] was > 128 µM and the MIC [24] was 4 µM. The MIC [25] was 4 µM, the MIC [26] was 4 µM and the MIC [27] was 4 µM. For the same substance, the MIC [28] was 16 µM, the MIC [29] was 16 µM and the MIC [30] was 4 µM.

Substance H-RRLRLLLRLRR-NH2 has a viability at 24 h, up to 64 µM [1] of 70 to 80%, an MIC95 [2] of 4 µM and an MIC95 [3] of 4 µM. It also gave an MIC95 [4] of 2 µM, an MIC95 [5] of 4 µM and an MBC [6] of 4 µM. The MBC [7] was 4 µM, the MBC [8] was 16 µM and the MBC [9] was 4 µM. It also gave an MBC [10] of 8 µM, an MIC95 [11] of 8 µM and an MIC95 [12] of 4 µM. The MIC95 [13] was 4 µM, the MIC95 [14] was 8 µM and the MFC [15] was 16 µM. For the same substance, the MFC [16] was 16 µM, the MFC [17] was 2 µM and the MFC [18] was 4 µM. It also gave an MFC [19] of 8 µM, an MFC [20] of 8 µM and an MFC [21] of 8 µM. The MFC [22] was 4 µM, the HC10 [23] was > 128 µM and the MIC [24] was 4 µM. It also gave an MIC [25] of 4 µM, an MIC [26] of 4 µM and an MIC [27] of 4 µM. For the same substance, the MIC [28] was 64 µM, the MIC [29] was 32 µM and the MIC [30] was 8 µM.
